Experimental data from ChEMBL document CHEMBL4602728, “6-Amino[1,2,5]oxadiazolo[3,4-b]pyrazin-5-ol Derivatives as Efficacious Mitochondrial Uncouplers in STAM Mouse Model of Nonalcoholic Steatohepatitis” (J Med Chem, 2020).

Assay: Cmax in C57BL/6 mouse at 10 mg/kg, po administered via gavage by LC/MS-MS analysis
Assay type: ADME, organism-based
Design: dose 10 mg/kg, route oral
Conditions: in vivo
How it was run: (§1)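 Male C57BL/6 mice aged 9–12 weeks received a single 10 mg/kg oral gavage bolus. The vehicle was methylcellulose 90–91%, Tween 80 2–3% and DMSO 6–8% (v/v). Tail-tip blood was drawn into heparinized capillaries and spun at 2000g for 10 min. Plasma was extracted with acetonitrile:methanol (9:1) and quantified by LC–MS/MS against spiked plasma standards (1–100 ng). n = 3.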

**Q.** For `Oc1nc2nonc2nc1Nc1ccc2ccccc2c1`, which Cmax is on record?
**A.** 12.5 µM

**Q.** With `CCCCOc1ccc(Nc2nc3nonc3nc2O)cc1` as the molecule, how does the Cmax read?
**A.** 3.4 µM

**Q.** For `CCCCc1ccc(Nc2nc3nonc3nc2O)cc1`, which Cmax is on record?
**A.** 12 µM

**Q.** For `CC(C)(C)c1ccc(Nc2nc3nonc3nc2O)cc1`, which Cmax is on record?
**A.** 22.3 µM

Assay: Cmax in Swiss albino mouse at 10 mg/kg, po administered via gavage by LC/MS-MS analysis
Assay type: ADME, organism-based
Design: dose 10 mg/kg, route oral
Conditions: in vivo
How it was run: (§2)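 Swiss Albino mice were given 10 mg/kg by oral gavage in a triturated Tween 80/0.5% (w/v) methylcellulose formulation, with three replicates per time point. Plasma was precipitated with acetonitrile containing telmisartan internal standard and analyzed by LC–MS/MS using transition m/z 286 → 125. Concentrations came from a standard curve (1–1000 ng/mL).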

**Q.** Which Cmax does the source give for `Oc1nc2nonc2nc1NC12CC3CC(CC(C3)C1)C2` here?
**A.** 18 µM

Assay: Solubility of compound in PBS at pH 7.4
Assay type: physicochemical
Conditions: buffer

**Q.** For `Fc1cccc(Nc2nc3nonc3nc2Nc2ccccc2F)c1`, which solubility is on record?
**A.** < 10 µM

Assay: Induction of mitochondrial uncoupling in rat L6 cells assessed as increase in oxygen consumption rate incubated for 90 mins by Seahorse XF analyzer based assay
Assay type: mitochondria, Mitochondria
Conditions: not given

**Q.** With `CCc1ccc(Nc2nc3nonc3nc2O)cc1` as the molecule, how does the EC50 read?
**A.** 10.7 µM

**Q.** Which EC50 does the source give for `Oc1nc2nonc2nc1Nc1ccc(OC(F)(F)F)c(F)c1` here?
**A.** 2.9 µM

**Q.** For `Oc1nc2nonc2nc1Nc1ccc(C(F)(F)F)c(F)c1`, which EC50 is on record?
**A.** 11.6 µM

**Q.** For `Oc1nc2nonc2nc1Nc1ccc(F)cc1`, which EC50 is on record?
**A.** 38.6 µM

**Q.** For `Oc1nc2nonc2nc1Nc1cccc(OCc2ccc(C(F)(F)F)cc2)c1`, which EC50 is on record?
**A.** 3 µM

**Q.** For `Oc1nc2nonc2nc1Nc1ccccc1`, which EC50 is on record?
**A.** 66.7 µM

**Q.** With `CCCCCCc1ccc(Nc2nc3nonc3nc2O)c(F)c1` as the molecule, how does the EC50 read?
**A.** 3.3 µM

**Q.** For `Oc1nc2nonc2nc1Nc1ccc(OC(F)(F)C(F)F)cc1`, which EC50 is on record?
**A.** 7 µM

**Q.** Which EC50 does the source give for `Cc1cc(OC(F)(F)F)ccc1Nc1nc2nonc2nc1O` here?
**A.** 4.6 µM

**Q.** With `Oc1nc2nonc2nc1Nc1cccc(C(F)(F)F)c1` as the molecule, how does the EC50 read?
**A.** 13.3 µM

**Q.** With `CCCCCCCCNc1nc2nonc2nc1O` as the molecule, how does the EC50 read?
**A.** 3.4 µM

**Q.** For `Oc1nc2nonc2nc1NCc1ccc(OC(F)(F)F)cc1`, which EC50 is on record?
**A.** 13.4 µM

**Q.** Which EC50 does the source give for `Oc1nc2nonc2nc1Nc1ccccc1Cl` here?
**A.** 6.3 µM

**Q.** Which EC50 does the source give for `Oc1nc2nonc2nc1Nc1ccc(OCC(F)(F)F)cc1` here?
**A.** 42.3 µM

**Q.** For `Oc1nc2nonc2nc1NCCC(F)(F)F`, which EC50 is on record?
**A.** 110 µM

**Q.** For `Oc1nc2nonc2nc1NC(c1ccccc1)c1ccccc1`, which EC50 is on record?
**A.** 38.3 µM

**Q.** For `Oc1nc2nonc2nc1Nc1ccc(C(F)(F)F)cc1F`, which EC50 is on record?
**A.** 2.6 µM

**Q.** With `Oc1nc2nonc2nc1Nc1ccccc1C(F)(F)F` as the molecule, how does the EC50 read?
**A.** 10.6 µM

**Q.** With `CCCCCc1ccc(Nc2nc3nonc3nc2O)cc1` as the molecule, how does the EC50 read?
**A.** 2.4 µM

**Q.** For `CCCCOc1cccc(Nc2nc3nonc3nc2O)c1`, which EC50 is on record?
**A.** 2.3 µM

**Q.** With `Oc1nc2nonc2nc1NC12CC3CC(CC(C3)C1)C2` as the molecule, how does the EC50 read?
**A.** 7 µM

**Q.** With `Oc1nc2nonc2nc1Nc1ccc(OC(F)(F)F)cc1F` as the molecule, how does the EC50 read?
**A.** 2.3 µM

**Q.** For `Oc1nc2nonc2nc1Nc1cccc(S(F)(F)(F)(F)F)c1`, which EC50 is on record?
**A.** 3.7 µM

**Q.** Which EC50 does the source give for `Cc1ccc(Nc2nc3nonc3nc2O)cc1` here?
**A.** 51.9 µM

**Q.** Which EC50 does the source give for `Oc1nc2nonc2nc1Nc1ccc(OCc2ccccc2)cc1` here?
**A.** 2.4 µM

**Q.** Which EC50 does the source give for `Oc1nc2nonc2nc1NC1C2CC3CC(C2)CC1C3` (stereo not drawn) here?
**A.** 22.8 µM

**Q.** Which EC50 does the source give for `CC(Nc1nc2nonc2nc1O)C12CC3CC(CC(C3)C1)C2` (stereo not drawn) here?
**A.** 4.9 µM

**Q.** With `Oc1nc2nonc2nc1Nc1ccc(OC(F)(F)F)c(Cl)c1` as the molecule, how does the EC50 read?
**A.** 3 µM

**Q.** For `Cc1cc(C)c(Nc2nc3nonc3nc2O)c(C)c1`, which EC50 is on record?
**A.** 113 µM

**Q.** With `Oc1nc2nonc2nc1Nc1ccc(OCC(F)(F)F)c(C(F)(F)F)c1` as the molecule, how does the EC50 read?
**A.** 4 µM

**Q.** With `Oc1nc2nonc2nc1Nc1ccc(Cl)cc1` as the molecule, how does the EC50 read?
**A.** 11.7 µM

**Q.** With `Oc1nc2nonc2nc1Nc1ccc2c(c1)OC(F)(F)O2` as the molecule, how does the EC50 read?
**A.** 7.6 µM

**Q.** With `CC12CC3CC(C)(C1)CC(Nc1nc4nonc4nc1O)(C3)C2` as the molecule, how does the EC50 read?
**A.** 2 µM

**Q.** With `Oc1nc2nonc2nc1Nc1ccc(OCC(F)(F)F)c(F)c1` as the molecule, how does the EC50 read?
**A.** 10.4 µM

**Q.** Which EC50 does the source give for `Oc1nc2nonc2nc1Nc1ccc2c(c1)OCO2` here?
**A.** 46.9 µM

**Q.** For `COc1cc(OC(F)(F)F)ccc1Nc1nc2nonc2nc1O`, which EC50 is on record?
**A.** 3.8 µM

**Q.** For `COc1cccc(Nc2nc3nonc3nc2O)c1`, which EC50 is on record?
**A.** 75.4 µM

**Q.** For `Oc1nc2nonc2nc1Nc1cc(C(F)(F)F)ccc1F`, which EC50 is on record?
**A.** 5.1 µM

**Q.** Which EC50 does the source give for `CCCCCc1ccc(Nc2nc3nonc3nc2O)c(F)c1` here?
**A.** 1.5 µM

**Q.** Which EC50 does the source give for `CCCCCCc1ccc(Nc2nc3nonc3nc2O)cc1` here?
**A.** 4.7 µM

**Q.** For `Oc1nc2nonc2nc1Nc1ccc(OCCCC(F)(F)F)c(F)c1`, which EC50 is on record?
**A.** 4.2 µM

**Q.** For `Oc1nc2nonc2nc1Nc1ccc2ccccc2c1`, which EC50 is on record?
**A.** 4 µM

**Q.** For `Oc1nc2nonc2nc1Nc1cccc(F)c1`, which EC50 is on record?
**A.** 31.2 µM

**Q.** With `CCCCOc1ccc(Nc2nc3nonc3nc2O)cc1` as the molecule, how does the EC50 read?
**A.** 3.7 µM

**Q.** With `O=[N+]([O-])c1cc(Nc2nc3nonc3nc2O)ccc1OC(F)(F)F` as the molecule, how does the EC50 read?
**A.** 53.5 µM

**Q.** With `CCCCc1ccc(Nc2nc3nonc3nc2O)c(F)c1` as the molecule, how does the EC50 read?
**A.** 1.1 µM

**Q.** For `Oc1nc2nonc2nc1NCCc1ccccc1`, which EC50 is on record?
**A.** 65.5 µM

**Q.** With `Cc1cc(Nc2nc3nonc3nc2O)ccc1OCC(F)(F)F` as the molecule, how does the EC50 read?
**A.** 7 µM

**Q.** Which EC50 does the source give for `Oc1nc2nonc2nc1Nc1ccc(OC(F)(F)Cl)cc1` here?
**A.** 1.9 µM

**Q.** Which EC50 does the source give for `Cc1ccc(C(F)(F)F)cc1Nc1nc2nonc2nc1O` here?
**A.** 32.8 µM

**Q.** Which EC50 does the source give for `Oc1nc2nonc2nc1Nc1cc(F)cc(F)c1` here?
**A.** 23.4 µM

**Q.** For `CCCCc1ccc(Nc2nc3nonc3nc2O)cc1`, which EC50 is on record?
**A.** 2.1 µM

**Q.** For `Fc1cccc(Nc2nc3nonc3nc2Nc2ccccc2F)c1`, which EC50 is on record?
**A.** 0.19 µM

**Q.** For `CCc1ccc(Nc2nc3nonc3nc2O)c(F)c1`, which EC50 is on record?
**A.** 6.7 µM

**Q.** With `Oc1nc2nonc2nc1Nc1ccc(OC(F)(F)F)cc1Cl` as the molecule, how does the EC50 read?
**A.** 1.4 µM

**Q.** With `CCc1cccc(Nc2nc3nonc3nc2O)c1` as the molecule, how does the EC50 read?
**A.** 25.2 µM

**Q.** Which EC50 does the source give for `Oc1nc2nonc2nc1Nc1cc(C(F)(F)F)cc(C(F)(F)F)c1` here?
**A.** 4.5 µM

**Q.** Which EC50 does the source give for `Oc1nc2nonc2nc1Nc1ccc(C(O)(C(F)(F)F)C(F)(F)F)cc1` here?
**A.** 34 µM

**Q.** For `Oc1nc2nonc2nc1Nc1ccc(C(F)(F)F)cc1`, which EC50 is on record?
**A.** 10.4 µM

**Q.** For `CC(C)(C)c1cccc(Nc2nc3nonc3nc2O)c1`, which EC50 is on record?
**A.** 2.2 µM

**Q.** With `Oc1nc2nonc2nc1Nc1cccc2ccccc12` as the molecule, how does the EC50 read?
**A.** 20.4 µM

**Q.** Which EC50 does the source give for `Oc1nc2nonc2nc1Nc1cccc(C(F)(F)F)c1F` here?
**A.** 4.9 µM

**Q.** Which EC50 does the source give for `Oc1nc2nonc2nc1Nc1ccc(OCC2CC2)c(C(F)(F)F)c1` here?
**A.** 1.8 µM

**Q.** For `Oc1nc2nonc2nc1Nc1ccc(SC(F)(F)F)cc1`, which EC50 is on record?
**A.** 1.4 µM

**Q.** For `Cc1cccc(C)c1Nc1nc2nonc2nc1O`, which EC50 is on record?
**A.** > 100 µM

**Q.** For `Oc1nc2nonc2nc1Nc1cccc(OC(F)(F)F)c1`, which EC50 is on record?
**A.** 5.1 µM

**Q.** With `Oc1nc2nonc2nc1Nc1cccc(F)c1F` as the molecule, how does the EC50 read?
**A.** 9.7 µM

**Q.** For `Oc1nc2nonc2nc1Nc1ccccc1OC(F)(F)F`, which EC50 is on record?
**A.** 7.1 µM

**Q.** Which EC50 does the source give for `Oc1nc2nonc2nc1Nc1ccccc1F` here?
**A.** 12.5 µM

**Q.** With `CC(C)(C#N)c1ccc(Nc2nc3nonc3nc2O)cc1` as the molecule, how does the EC50 read?
**A.** 35.7 µM

**Q.** Which EC50 does the source give for `Cc1ccc(Nc2nc3nonc3nc2O)cc1C` here?
**A.** 3 µM

**Q.** For `CC(=O)c1ccc(Nc2nc3nonc3nc2O)cc1`, which EC50 is on record?
**A.** 93.7 µM

**Q.** For `Oc1nc2nonc2nc1Nc1ccc(OCCCC(F)(F)F)c(C(F)(F)F)c1`, which EC50 is on record?
**A.** 2.1 µM

**Q.** For `Cc1ccc(CNc2nc3nonc3nc2O)cc1`, which EC50 is on record?
**A.** 53.2 µM

**Q.** With `Oc1nc2nonc2nc1Nc1ccc(OC(F)F)cc1` as the molecule, how does the EC50 read?
**A.** 20.6 µM

**Q.** Which EC50 does the source give for `Oc1nc2nonc2nc1Nc1ccc(S(F)(F)(F)(F)F)cc1` here?
**A.** 3.9 µM

**Q.** With `CC(C)(C)c1ccc(Nc2nc3nonc3nc2O)cc1` as the molecule, how does the EC50 read?
**A.** 3.9 µM

Assay: Half life in Swiss albino mouse at 10 mg/kg, po administered via gavage by LC/MS-MS analysis
Assay type: ADME, organism-based
Conditions: in vivo
How it was run: as §2

**Q.** For `Oc1nc2nonc2nc1NC12CC3CC(CC(C3)C1)C2`, which half-life is on record?
**A.** 66 min

Assay: Half life in C57BL/6 mouse at 10 mg/kg, po administered via gavage by LC/MS-MS analysis
Assay type: ADME, organism-based
Conditions: in vivo
How it was run: as §1

**Q.** With `Oc1nc2nonc2nc1Nc1ccc2ccccc2c1` as the molecule, how does the half-life read?
**A.** 24 min

**Q.** For `CCCCOc1ccc(Nc2nc3nonc3nc2O)cc1`, which half-life is on record?
**A.** 18 min

**Q.** With `CCCCc1ccc(Nc2nc3nonc3nc2O)cc1` as the molecule, how does the half-life read?
**A.** 42 min

**Q.** Which half-life does the source give for `CC(C)(C)c1ccc(Nc2nc3nonc3nc2O)cc1` here?
**A.** 36 min
